# From PubChem
# This is a sample that favours compounds with a hit; in the whole collection about 3.5% have one here.
# PAFAH1B3 FP inh: PAFAH1B3 enzyme inhibitors, primary screen, biochemical, fluorescence polarization, human; Platelet-activating factor acetylhydrolase IB subunit alpha1 (Homo sapiens), Q15102; inhibition, % at 3.39 µM; AID 492972, 2010; recombinant PAFAH1B3, FP-rhodamine probe; 0.28% of 340,000 active;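 active = inhibition above the screen-wide average of all tested compounds plus 3 SD, cut at about 25% in these data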;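 note: 0% = enzyme with DMSO only and 100% = wells lacking PAFAH1B3 protein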
# PREPL inh: PREPL enzyme inhibitors, primary screen, biochemical, fluorescence polarization | Prolyl endopeptidase-like (Homo sapiens), Q4J6C6 | recombinant PREPL, fluorescence polarization activity-based probe | inhibition, % at 5.96 µM | 0.68% of 320,000 active; in the data active = inhibition above about 43%;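 note: 0% = enzyme with DMSO and 100% = wells lacking enzyme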
# Apaf-1 inh: inhibitors of human Apaf-1 apoptosome, primary screen, biochemical, DEVD-Rh110 fluorescence, uHTS. 0.71% of 330,000 active. reconstituted apoptosome caspase-3 activity. AID 489030, 2010. inhibition, % at 20 µM. Apoptotic protease-activating factor 1 (Homo sapiens), O14727; active = inhibition of at least 40% at 20 µM;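 note: plate controls were DMSO wells for no effect and DEVD-CHO caspase inhibitor wells for full effect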
#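 System: Apoptosome proteins | Medium: Hepes pH 7.5 with detergent and BSA | Also added: Cytochrome c trigger plus (Z-DEVD)2-Rh110 caspase-3 substrate | Incubation: 30 min compound preincubation, 50 min activation, room temperature | Detection: Rhodamine 110 fluorescence at Ex 480/Em 540 nm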
# pPAFAH FP inh: pPAFAH enzyme inhibitors, primary screen, biochemical, fluorescence polarization, human; Platelet-activating factor acetylhydrolase (Homo sapiens), Q13093; recombinant pPAFAH, FP-rhodamine probe fluorescence polarization; inhibition, % at 3.39 µM; 1.5% of 330,000 active;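 active = inhibition above the mean inhibition across the screen plus 3 SD, cut at about 25% in these data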;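 note: inhibitors block binding of the rhodamine activity-based probe so polarization drops; 0% = enzyme with DMSO and 100% = wells lacking pPAFAH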
# Target sequence (Q13093 whole entry, looked up): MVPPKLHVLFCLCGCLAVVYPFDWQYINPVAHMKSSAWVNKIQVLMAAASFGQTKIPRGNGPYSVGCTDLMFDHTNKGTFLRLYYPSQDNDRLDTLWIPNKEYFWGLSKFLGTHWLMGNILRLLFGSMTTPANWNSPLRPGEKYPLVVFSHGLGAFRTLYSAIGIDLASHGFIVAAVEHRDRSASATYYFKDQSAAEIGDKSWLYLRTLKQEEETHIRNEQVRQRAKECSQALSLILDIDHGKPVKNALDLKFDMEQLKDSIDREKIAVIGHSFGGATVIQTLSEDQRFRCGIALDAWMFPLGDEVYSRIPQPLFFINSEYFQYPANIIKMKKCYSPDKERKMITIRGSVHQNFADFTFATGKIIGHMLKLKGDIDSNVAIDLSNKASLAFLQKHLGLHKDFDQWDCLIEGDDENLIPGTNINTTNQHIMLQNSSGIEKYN
# PAFAH1B2 inh: PAFAH1B2 enzyme inhibitors, primary screen, biochemical, fluorescence polarization, human; 1.2% of 340,000 active; recombinant PAFAH1B2, FP-rhodamine activity probe; inhibition, % at 3.39 µM;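 active = inhibition above the mean of all tested compounds plus 3 SD, cut at about 24% in these data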;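 note: 0% = enzyme with DMSO and 100% = wells lacking PAFAH1B2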
# PAFAH2 FP inh: PAFAH2 enzyme inhibitors, primary screen, biochemical, fluorescence polarization, human. AID 492956, 2010. inhibition, % at 3.39 µM. Platelet-activating factor acetylhydrolase 2, cytoplasmic (Homo sapiens), Q99487. 0.99% of 340,000 active. recombinant PAFAH2, FP-rhodamine activity probe;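 active = inhibition above the mean over all tested compounds plus 3 SD, cut at about 30% in these data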;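 note: inhibitors block probe labeling of enzyme so polarization drops; 0% = enzyme with DMSO and 100% = wells lacking PAFAH2 protein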
# Starred values were filed as active, the others as inactive; / = no result shown.
SMILES,PAFAH1B3 FP inh,PREPL inh,Apaf-1 inh,pPAFAH FP inh,PAFAH1B2 inh,PAFAH2 FP inh
Cc1ccccc1NS(=O)(=O)c1ccc(C(=O)N2CCN(c3ccccn3)CC2)cc1,-4,3,6,26*,2,-1
CCOC(=O)C1CCCN(C(=O)/C(=C/c2ccco2)NC(=O)c2ccccc2)C1 (centres undefined),7,-3,0,1,5,3
CC(CSc1nnnn1-c1ccccc1)Cn1c(N2CCCC2)nc2c1c(=O)[nH]c(=O)n2C (centres undefined),2,46*,-2,6,-2,-8
COc1ccc(C)cc1NC(=O)CCC(=O)Nc1ccc2nc(N3CCN(C)CC3)cc(C)c2c1,/,10,-2,5,/,/
CCOC(=O)C1C(C(=O)OCC)C1(c1ccccc1)c1ccccc1 (centres undefined),8,10,30,3,29*,-6
Cc1c(C(C)(C(=O)O)c2c(C)n(C)c3ccccc23)c2ccccc2n1C,/,5,17,-1,/,/
CC1(C)Oc2cc(N)c([N+](=O)[O-])cc2O1,7,-7,-3,19,-5,2
CCN1CCN(c2ccc(NC(=O)c3ccccc3F)cc2Cl)CC1,5,-17,-2,2,3,-6
COc1ccc(S(=O)(=O)Nc2cccc3c2O[C@H](CN(C)Cc2ccccc2)[C@@H](C)CN([C@H](C)CO)C3=O)cc1,3,22,53*,-3,1,-4
Cc1cccc(OCC(=O)NCC(=O)N/N=C/c2cc(Br)cc(Br)c2O)c1,8,10,16,24,34*,13
O=C(Cn1nc(-c2ccccc2Cl)ccc1=O)Nc1ccccc1-c1ccccc1,2,3,56*,-1,4,-3
CN(C)/C=C/C(=O)/C=C/c1cn(-c2ncc(C(F)(F)F)cc2Cl)c2ccccc12,2,2,17,26*,-4,-2
O=C(COC(=O)/C=C/c1ccccc1)NCc1ccc2c(c1)OCO2,-3,-13,-7,6,0,14
COc1ccc(-c2csc(Cc3nnc(N4CCOCC4)n3-c3ccccc3)n2)cc1,4,51*,-19,8,3,-5
COc1cc(C2C(C#N)=C(N)Oc3n[nH]c(C)c32)ccc1OC(=O)c1ccccc1 (centres undefined),6,61*,10,8,-4,9
Cc1ccc(S(=O)(=O)Oc2ccc(/C=N/NC(=O)c3nn(C)cc3[N+](=O)[O-])cc2)cc1,-4,-27,-4,2,28*,-3
Cc1c(C(=O)N2CCOCC2)cc(C(C)(C)C)n1-c1ccccc1,7,13,-7,-3,51*,6
Nc1ccc(O)c(-c2nc3ccccc3s2)c1,8,6,22,34*,0,2
COCCNC(=O)c1onc(CSc2ccc(Cl)cc2)c1C(=O)O,6,5,10,4,28*,10
CC(C)N(C(=O)Cn1c(-c2ccccc2Cl)nc2ccccc21)c1ccccc1,0,0,-4,26*,14,0
COc1ccc(Cl)cc1NC(=O)CN(C)C(=O)CCSc1ccc(C)cc1,6,9,10,-2,26*,7
[O-][N+]1=c2ccc(Nc3ccccc3)cc2=NC12CCCCC2,8,18,/,5,3,11
CC(C)OCCCNC(=O)c1ccc(CS(=O)(=O)c2cccc(C(F)(F)F)c2)o1,-6,0,11,-2,6,-5
O=C(N/N=C/c1ccc(O)c2ncccc12)c1cccc(Br)c1,26*,7,-68,27*,17,13
CCOc1ccc(S(=O)(=O)Nc2ccc(C(=O)NCC3(N4CCCCC4)CCCCC3)cc2)cc1,-1,19,20,-5,9,-6
SMILES,PAFAH1B3 FP inh,PREPL inh,Apaf-1 inh,pPAFAH FP inh,PAFAH1B2 inh,PAFAH2 FP inh
CCCn1c(/C=C/c2ccco2)nc2ccccc21,8,10,11,25*,7,18
CN(C)CCN(C(=O)c1ccc(S(=O)(=O)N2CCCC2)cc1)c1nc2ccc(Br)cc2s1,9,4,2,9,7,7
CCCn1c(=O)c2ccccc2n2c(Sc3nnnn3-c3ccccc3)nnc12,8,6,3,27*,-3,-7
CC(C)C[C@H]1CN=C(Nc2ccccc2)N1CCCC1CCCC1,-5,4,12,5,-2,-3
CCN(C(=O)CSc1nc2ccccc2c(=O)n1-c1cccc(C)c1)C1CCS(=O)(=O)C1 (centres undefined),7,-4,-17,-1,4,0
COC1=C/C(=C/c2c(N)n3nc(-c4ccc(C)cc4)sc3nc2=O)C=CC1=O,18,/,/,/,28*,13
NC(=S)N/N=C/c1ccc(-c2ccc(SC(F)F)cc2)o1,-2,17,4,27*,1,-6
Cc1cc(CSCc2ccc(Cl)cc2)no1,-3,14,7,3,27*,0
COCCCNc1ncnc2ccc(C)cc12,1,5,-4,25*,3,4
NS(=O)(=O)c1ccc(NC(=O)COC(=O)c2ccc(S(=O)(=O)N3CCOCC3)cc2)cc1,11,5,-11,0,5,-1
COc1ccc(C2=NN(c3nc(-c4ccc(CNC(C)=O)cc4)cs3)C(c3ccco3)C2)cc1 (centres undefined),-10,-13,6,25*,1,-3
COc1cc(C2C(C#N)=C(N)Oc3n[nH]c(-c4cccnc4)c32)cc(Br)c1O (centres undefined),5,2,9,7,0,-14
CCCCCCN(C(=O)CCCCCN1C(=O)NC(c2ccc(-c3ccccc3)cc2)C(C(=O)OCc2ccccc2)=C1C)C(C(=O)NCCCC)c1ccc(OCC(=O)OC)cc1 (centres undefined),/,6,17,19,/,/
N#C/C(=C\c1cc2c(cc1Br)OCO2)c1ccc(C(=O)O)cc1,6,15,-11,-5,33*,5
O=C(Cc1n[nH]c(=O)c2ccccc12)OCC(=O)c1ccc(F)c(F)c1,9,9,15,1,-1,2
Cc1ccc(Cn2nc(C)c(C(=O)NCC(c3ccc(F)cc3)N3CCOCC3)c2Cl)cc1 (centres undefined),6,15,7,5,-1,-6
COc1cccc(C(C)NC(=O)Nc2cccc(C(F)(F)F)c2)c1 (centres undefined),0,-7,14,-3,-1,-3
COc1ccc(C)cc1NC(=O)CN1CCN(S(=O)(=O)c2ccc(Cl)cc2)CC1,9,1,21,-4,28*,2
Cc1cc(C)cc(NS(=O)(=O)c2ccc(-c3cnc(C4CC4)o3)cc2)c1,3,-16,23,7,-1,3
